The subject of one assay is HL-60. Kind of assay: Cytotoxicity against human HL60 cells after 72 hrs by MTT assay. The note with it: HL-60, 72 h. The format is functional, cell-based. The gist of the method: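 HL-60 human tumor cells were plated 24 h ahead, then given various compound concentrations continuously for 72 h. Proliferation inhibition was measured by MTT tetrazolium reduction, and IC50 was derived from the inhibition rates. Etoposide (VP-16) was the positive control.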
On the technique in general: Formazan colour is commonly taken as a measure of viable cells.

Assay [1] has as its system A549. The assay can be described thus: Cytotoxicity against human A549 cells after 72 hrs by SRB assay. The conditions noted are these: A549, 72 h. In general terms: In SRB staining, fixed cells bind dye roughly in proportion to their protein.
Assay [2] deals with A549. The assay can be described thus: Cytotoxicity against human A549 cells after 24 hrs by SRB assay. It counts as functional, cell-based. The conditions noted are these: A549, 24 h.

Structures are written as SMILES.

For the compound `CC(C)=C1Oc2c(ccc(CC(C)O)c2CO)C1=O` (stereo unspecified) [USTUSORANE A], the IC50 in the assay with HL-60 and with A549 [1] was > 100 µM in each case.

On to `CC(O)Cc1ccc2c(c1CO)OC(C(C)(C)O)C2` (stereo unspecified) [USTUSORANE E], for which the IC50 – broadly, the point on the concentration scale where inhibition reaches its midpoint – in the assay on HL-60 was 0.13 µM; in the assay on A549 [1] it was > 100 µM.

`CC1=CC(=O)[C@H]2C(C)(C)C[C@@H](O)C[C@]2(C)[C@@]1(O)CO` [USTUSOL B]: the IC50 in the assay on HL-60 and in the assay with A549 [1] was > 100 µM in each case.

Turning to `COC(/C=C/C=C/C(=O)O[C@@H]1C=C2COC(=O)[C@]2(O)[C@@]2(C)CCCC(C)(C)[C@H]12)OC` [USTUSOLATE D], the IC50 with HL-60 and in the assay on A549 [1] was > 100 µM throughout.

In the case of `CC(O)C/C=C/C=C/C=C/C(=O)OC1C=C2COC(=O)[C@]2(O)[C@@]2(C)CCCC(C)(C)[C@H]12` (stereo partly specified) [USTUSOLATE B], the IC50 with HL-60 and with A549 [1] was > 100 µM throughout.

For `CO[C@H]1O[C@H](C)Cc2ccc3c(c21)OC(=C(C)C)C3=O` [USTUSORANE C], the IC50 in the assay on HL-60 and in the assay on A549 [1] was > 100 µM throughout.

As for `CC(O)C/C=C/C=C/C(=O)O[C@@H]1C=C2COC(=O)[C@]2(O)[C@@]2(C)CCCC(C)(C)[C@H]12` (stereo partly specified) [USTUSOLATE C], the figures for the IC50 in the assay on HL-60 and in the assay on A549 [1] were > 100 µM and 10.5 µM, respectively.

Take `CO[C@@H]1C=C(CO)[C@](O)(CO)[C@@]2(C)CCCC(C)(C)[C@H]12` [USTUSOL C]: the IC50 in the assay with HL-60 and in the assay on A549 [1] was > 100 µM in each case.

Regarding `CO[C@H]1O[C@H](C)Cc2ccc3c(c21)OC(C(C)C)C3=O` (stereo partly specified) [USTUSORANE D], the IC50 in the assay on HL-60 and in the assay with A549 [1] was > 100 µM each time.

Consider `CC1=Cc2ccc3c(c2CO1)OC(=C(C)C)C3=O` [USTUSORANE B], for which the IC50 with HL-60 and with A549 [1] was > 100 µM each time.

Regarding `CC(C)(O)C1Cc2ccc(/C=C\CO)c(CO)c2O1` (stereo unspecified), the IC50 in the assay with A549 [2] and in the assay on HL-60 was > 100 µM throughout.

`CC1=CC(=O)[C@H]2C(C)(C)[C@@H](O)CC[C@]2(C)[C@@]1(O)CO` [USTUSOL A]: the IC50 in the assay with HL-60 and in the assay on A549 [1] was > 100 µM in each case.

In the case of `CC1(C)CCC[C@@]2(C)[C@H]1[C@H](OC(=O)/C=C/C=C/C=O)C=C1COC(=O)[C@@]12O` [USTUSOLATE E], the IC50 in the assay on HL-60 was 9 µM; in the assay with A549 [1], > 100 µM.
